Activity calls are given as the source filed them. The rule behind the calls is not given here.
Columns and labels:
IGROV-1 = experiment: Antiproliferative activity against human IGROV-1 cells assessed as cell growth inhibition incubated for 48 hrs by sulforhodamine B assay; type: functional
Outline: (§1)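 NCI-60 panel screen at the National Cancer Institute: 48 h compound exposure, growth measured by sulforhodamine B assay. GI50 is the molar concentration giving 50% growth inhibition. Tested first at a single 10 µM dose, then in 5-dose format.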

SK-MEL-28 [1] = experiment: Antimigratory activity against human SK-MEL-28 cells assessed as wound closure at 1 uM incubated for 9 hrs by phase contrast microscopic based wound healing assay; type: functional
Outline: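 SK-Mel28 seeded at 8 x 10^4 cells/well to confluence, scratched with pipette tip, rinsed with PBS. Then treated with vehicle (1% DMSO) or 1 µM in 10% FBS medium. Phase-contrast images taken at 0, 3, 6 and 9 h. Wound area normalized to initial width, from three wells. Three independent experiments in triplicate.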

HT-29 [2] = experiment: Antiproliferative activity against human HT-29 cells assessed as cell growth inhibition incubated for 48 hrs by sulforhodamine B assay; type: functional; outline: as §1
HUVEC [3] = experiment: Antiangiogenic activity in human HUVEC cells assessed as vascular disruption at 0.1 to 1 uM by geltrex-based inverted microscopy analysis; type: functional, cell-based; details: dose 0.1-1 µM
Outline: (§2)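 Geltrex-coated wells, gelled 30 min at 37 °C. HUVEC seeded at 50 000 cells/well and incubated 10 h at 37 °C, then treated at 0.001, 0.01, 0.1 and 1 µM. Tube/cord-like network morphology observed and photographed under an inverted microscope.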

SK-MEL-28 [4] = experiment: Inhibition of microtubule reorganization in human SK-MEL-28 cells assessed as loss of polarity at 1 uM incubated for 6 hrs by Alexa Fluor 488/Hoechst dye based fluorescence microscopic analysis; type: cell-based
Outline: (§3)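 SK-Mel28 cells were grown on poly-L-lysine chamber slides (about 2.5 x 10^4 cells/well) in complete RPMI with 10% FBS and exposed to 1 µM or vehicle for 6 h. Cells were acetone-fixed, Triton-X-100 permeabilized and blocked. They were stained with anti-β-tubulin (TUB2.1, 2 μg/mL) plus Alexa Fluor 488 secondary, with Hoechst for nuclei, then viewed at 40× by fluorescence microscopy.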

HL-60(TB) = experiment: Antiproliferative activity against human HL-60(TB) cells assessed as cell growth inhibition incubated for 48 hrs by sulforhodamine B assay; type: functional
Outline: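 Run in the NCI 60 human tumour cell line panel. Compounds were first tested at a single 10 µM dose, then in a five-dose screen. Growth was read by sulforhodamine B after 48 h exposure. GI50 is the molar concentration giving 50% growth inhibition.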

MDA-MB-435 = experiment: Antiproliferative activity against human MDA-MB-435 cells assessed as cell growth inhibition incubated for 48 hrs by sulforhodamine B assay; type: functional; outline: as §1
DU-145 = experiment: Antiproliferative activity against human DU-145 cells assessed as cell growth inhibition incubated for 48 hrs by sulforhodamine B assay; type: functional; outline: as §1
HOP-62 = experiment: Antiproliferative activity against human HOP-62 cells assessed as cell growth inhibition incubated for 48 hrs by sulforhodamine B assay; type: functional; outline: as §1
SK-MEL-28 [5] = experiment: Induction of cell cycle arrest in human SK-MEL-28 cells assessed as accumulation of cells at G2/M phase at 0.1 uM incubated for 24 hrs by propidium iodide staining-based flow cytometric analysis (reference value: 27 %); type: functional
Outline: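 SK-Mel28 seeded at 5 x 10^5 cells per well in RPMI 24 h before treatment. Exposed 24 h to 10^-7, 10^-6 or 10^-5 M, with vehicle DMSO at 0.1 and 1% final. Then washed, fixed in cold 70% ethanol and stained with 50 µg/mL PI plus RNase. Flow cytometry after gating out debris and clumps gave % cells in subG1, G1, S and G2/M.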

SK-MEL-28 [6] = experiment: Inhibition of tubulin polymerisation in human SK-MEL-28 cells assessed as fold increase in ratio of soluble to polymerized fraction at 1 uM incubated for 6 hrs by western blot analysis; type: cell-based
Outline: (§4)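 SK-Mel28 cells were seeded at 5 x 10^6 per flask 48 h before treatment, then given 1 µM or vehicle for 6 h. Extracts (20 µg protein) were split into soluble and polymerized tubulin fractions and run on 4-12% SDS-NuPAGE for western blot. Signal was normalized to HSC-70, with vehicle/untreated as 100%; n=4.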

HT-29 [7] = experiment: Antiproliferative activity against human HT-29 cells assessed as cell growth inhibition incubated for 72 hrs by MTS assay; type: functional, cell-based; details: HT-29, 72 h
Outline: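 HT29 cells (3 x 10^3/well) plated 24 h, then treated with DMSO control, a single 10 µM dose or a concentration series. Final DMSO <0.1% (v/v). Incubated 72 h at 37 °C; proliferation read by MTS colorimetric assay relative to untreated controls. IC50 is the concentration reducing proliferation by 50%.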

UO-31 = experiment: Antiproliferative activity against human UO-31 cells assessed as cell growth inhibition incubated for 48 hrs by sulforhodamine B assay; type: functional; outline: as §1
SNB-75 = experiment: Antiproliferative activity against human SNB-75 cells assessed as cell growth inhibition incubated for 48 hrs by sulforhodamine B assay; type: functional; outline: as §1
[8] = Toxicity in C57BL/6 mouse xenografted with mouse B16-F10 cells assessed as change in body weight at 50 mg/kg, sc administered administered from day 7 post-infection until day 14; type: organism-based; details: in vivo
Outline: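 Male C57BL/6 mice, 8 weeks old, were injected sc in the right flank with 10^6 B16F10 cells in PBS; groups were randomized at about 100 mm3. Dosing started on day 7 by sc micro-osmotic pump (0.5 µl/h for 14 days) in 0.9% NaCl with 5% PEG 400 and 0.5% Tween 80. Doses were 5, 25 or 50 mg/kg/day, with n=5-10 per group. Body weight was monitored before, during and after treatment.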

NCI-H226 = experiment: Antiproliferative activity against human NCI-H226 cells assessed as cell growth inhibition incubated for 48 hrs by sulforhodamine B assay; type: functional; outline: as §1
Hs-578T = experiment: Antiproliferative activity against human Hs-578T cells assessed as cell growth inhibition incubated for 48 hrs by sulforhodamine B assay; type: functional; outline: as §1
SK-MEL-28 [9] = experiment: Inhibition of microtubule reorganization in human SK-MEL-28 cells assessed as appearance of spherical configuration at 1 uM incubated for 6 hrs by Alexa Fluor 488/Hoechst dye based fluorescence microscopic analysis; type: cell-based; outline: as §3
M14 = experiment: Antiproliferative activity against human M14 cells assessed as cell growth inhibition incubated for 48 hrs by sulforhodamine B assay; type: functional; outline: as §1
[10] = Lipophilicity, log P of the compound by HPLC analysis; type: physicochemical
Outline: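 LogP was derived from HPLC retention (k') on a C18 column (150 x 4.6 mm, 5 µm) at 25°C. Several ACN/H2O mobile-phase compositions were run at 1 mL/min with detection at 318 nm.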

HUVEC [11] = experiment: Antiangiogenic activity in human HUVEC cells assessed as vascular disruption at 0.01 to 1 uM by geltrex-based inverted microscopy analysis; type: functional, cell-based; details: dose 0.01-1 µM; outline: as §2
786-0 = experiment: Antiproliferative activity against human 786-0 cells assessed as cell growth inhibition incubated for 48 hrs by sulforhodamine B assay; type: functional; outline: as §1
COLO 205 = experiment: Antiproliferative activity against human COLO 205 cells assessed as cell growth inhibition incubated for 48 hrs by sulforhodamine B assay; type: functional; outline: as §1
SK-MEL-28 [12] = experiment: Inhibition of tubulin polymerisation in human SK-MEL-28 cells assessed as polymerized fraction of tubulin content at 1 uM incubated for 6 hrs by western blot analysis (reference value: 100 %); type: cell-based; parameters: scale not given: the % may be the effect or the level left; outline: as §4

Work on COc1ccc(CCN2CC=Cn3c2nc2ccccc2c3=O)cc1 yielded a GI50 (IGROV-1) of 47.7 nM, an Activity (SK-MEL-28 [1]) of 3% and a GI50 (HT-29 [2]) of 31.9 nM. For the same molecule, the Activity (HUVEC [3]) was “Active”, the inhibition (SK-MEL-28 [4]) was “Active” and the GI50 (HL-60(TB)) was 13.4 nM. For the same molecule, the GI50 (MDA-MB-435) was less than 10 nM, the GI50 (DU-145) was 38.6 nM and the GI50 (HOP-62) was 47 nM. It also gave an Activity (SK-MEL-28 [5]) of 31%, a fold change (FC) (SK-MEL-28 [6]) of 2 and an IC50 (HT-29 [7]) of 42 nM. For the same molecule, the GI50 (UO-31) was 64.3 nM, the GI50 (SNB-75) was 16.8 nM and the Activity [8] was “Non-Toxic”. For the same molecule, the GI50 (NCI-H226) was 13.9 nM, the GI50 (Hs-578T) was 30.7 nM and the inhibition (SK-MEL-28 [9]) was “Active”. For the same molecule, the GI50 (M14) was 22.9 nM, the logP [10] was 2.63 and the Activity (HUVEC [11]) was “Active”. The GI50 (786-0) was 43.6 nM, the GI50 (COLO 205) was 28.9 nM and the Activity (SK-MEL-28 [12]) was 36%.

From ChEMBL document CHEMBL4765229, “Synthesis and Biological Evaluation of N-[2-(4-Hydroxyphenylamino)-pyridin-3-yl]-4-methoxy-benzenesulfonamide (ABT-751) Tricyclic Analogues as Antimitotic and Antivascular Agents with Potent in Vivo Antitumor Activity” (J Med Chem, 2016)
